{
  "source": "ChEMBL document CHEMBL1155578",
  "about": "“In vitro antiinflammatory effects of neolignan woorenosides from the rhizomes of Coptis japonica” (J Nat Prod, 2000)",
  "key": {"[1]": {"experiment": "Inhibition of IL2-dependent mouse CTLL2 cell proliferation after 48 hrs by MTT assay", "format": "functional, cell-based", "details": "CTLL-2, 48 h", "method_in_brief": "(§1)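 CTLL-2 cells were washed free of IL-2 and FBS, then resuspended at 5×10^5 cells/mL in growth medium without IL-2. They were incubated with compounds plus IL-2 (50 U/mL) for 48 h at 37 °C and 5% CO2. Proliferation was read by MTT assay. Results are mean ± SEM of four observations.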"}, "RAW264.7 [2]": {"system": "RAW264.7", "experiment": "Antiinflammatory activity against mouse RAW264.7 cells assessed as inhibition of LPS-induced TNFalpha production after 4 hrs by ELISA", "format": "functional, cell-based", "details": "RAW264.7, 4 h", "method_in_brief": "(§2)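 Compounds were dissolved in vehicle (propylene glycol/ethanol/DMSO), kept at ≤0.1% final, and added with LPS (1 µg/mL) for 4 h. Supernatant TNF-α was measured by mouse TNF-α ELISA. Results are mean ± SEM of four observations in triplicate.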"}, "RAW264.7 [3]": {"system": "RAW264.7", "experiment": "Antiinflammatory activity against mouse RAW264.7 assessed as inhibition of LPS-induced NO production after 24 hrs", "format": "functional, cell-based", "details": "RAW264.7, 24 h", "method_in_brief": "(§3)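 RAW264.7 cells were plated at 1×10^6 cells/mL and held 18 h. Compounds were then added with LPS (1 µg/mL) for lines 1 and 3, or IFN-γ (50 U/mL) for line 2, and incubated 24 h. Supernatant nitrite was measured with Griess reagent (10 min, room temperature) at OD550 against a sodium nitrite standard curve. Detection limit was 0.5 µM. Results are mean ± SEM of four observations run in triplicate.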"}, "RAW264.7 [4]": {"system": "RAW264.7", "experiment": "Antiinflammatory activity against mouse RAW264.7 assessed as inhibition of IFN-gamma-induced NO production after 24 hrs", "format": "functional, cell-based", "details": "RAW264.7, 24 h", "method_in_brief": "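RAW264.7 mouse macrophages kept in RPMI 1640 with 10% FBS and antibiotics, 37 °C, 5% CO2. Cells pre-cultured 18 h at 1×10^6 cells/mL, then given graded compound concentrations plus IFN-γ (50 U/mL) for 24 h. Supernatant nitrite read by Griess reagent (10 min, room temperature) at OD550, quantified against a sodium nitrite standard curve. Mean ± SEM, four separate observations in triplicate.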"}, "Splenocyte": {"system": "Splenocyte", "experiment": "Inhibition of Concanavalin A-stimulated cell proliferation in mouse splenocytes after 48 hrs by MTT assay", "format": "functional, cell-based", "method_in_brief": "(§4)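 Splenocytes came from BALB/c male mice (eight weeks old); red cells were lysed with NH4Cl-Tris. Cells were cultured at 5×10^6 cells/mL with Con A (1 µg/mL) and compounds for 48 h. Results are mean ± SEM of four observations.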"}, "RAW264.7 [5]": {"system": "RAW264.7", "experiment": "Antiinflammatory activity against mouse RAW264.7 cells assessed as inhibition of IFN-gamma-induced NO production at 20 uM after 24 hrs", "format": "functional", "parameters": "scale not given: the % may be the effect or the level left", "method_in_brief": "as §3"}, "[6]": {"experiment": "Inhibition of IL2-dependent mouse CTLL2 cell proliferation at 80 uM after 48 hrs by MTT assay", "format": "functional", "details": "CTLL-2, 48 h", "method_in_brief": "as §1"}, "RAW264.7 [7]": {"system": "RAW264.7", "experiment": "Antiinflammatory activity against mouse RAW264.7 cells assessed as inhibition of LPS-induced TNFalpha production at 80 uM after 4 hrs by ELISA", "format": "functional", "details": "RAW264.7, 4 h", "method_in_brief": "as §2, with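 “RAW264.7 cells (2×10^6 cells/mL) were pre-incubated 18 h in RPMI 1640 with 10% FBS. Compounds” for “Compounds”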"}, "RAW264.7 [8]": {"system": "RAW264.7", "experiment": "Antiinflammatory activity against mouse RAW264.7 cells assessed as inhibition of LPS-induced NO production at 80 uM after 24 hrs", "format": "functional", "details": "RAW264.7, 24 h", "method_in_brief": "as §3"}, "SUP-T1": {"system": "SUP-T1", "experiment": "Cytotoxicity against human Sup-T1 cells at 80 uM after 48 hrs by MTT assay", "details": "SUP-T1, 48 h"}, "[9]": {"experiment": "Antiinflammatory activity against mouse splenocytes assessed as inhibition of ConA-stimulated proliferation at 80 uM after 48 hrs by MTT assay", "format": "functional", "details": "Splenocyte", "method_in_brief": "as §4"}},
  "data": [
    {"compound": "CCCC(=O)Nc1ncnc2c1ncn2[C@@H]1O[C@@H]2COP(=O)(O)O[C@H]2[C@H]1OC(=O)CCC", "note": "[BUCLADESINE]", "values": [
      {"measurement": "IC50", "setting": "[1]", "result": 576, "unit": "µM"},
      {"measurement": "IC50", "setting": "RAW264.7 [2]", "result": 28.9, "unit": "µM"}
    ]},
    {"compound": "COC(=O)[C@@H](N)CCCNC(=N)N[N+](=O)[O-]", "note": "[L-NAME]", "values": [
      {"measurement": "IC50", "setting": "RAW264.7 [3]", "result": 193, "unit": "µM"},
      {"measurement": "IC50", "setting": "RAW264.7 [4]", "result": 116, "unit": "µM"}
    ]},
    {"compound": "N[C@H]1CONC1=O", "note": "[LEVCYCLOSERINE]", "values": [
      {"measurement": "IC50", "setting": "Splenocyte", "result": 3.5, "unit": "µM"}
    ]},
    {"compound": "CC(=O)CCCCn1c(=O)c2c(ncn2C)n(C)c1=O", "note": "[PENTOXIFYLLINE]", "values": [
      {"measurement": "IC50", "setting": "RAW264.7 [2]", "result": 247, "unit": "µM"}
    ]},
    {"compound": "C[C@]12C=CC(=O)C=C1CC[C@@H]1[C@@H]2[C@@H](O)C[C@@]2(C)[C@H]1CC[C@]2(O)C(=O)CO", "note": "[PREDNISOLONE]", "values": [
      {"measurement": "IC50", "setting": "RAW264.7 [2]", "result": 25.4, "unit": "µM"}
    ]},
    {"compound": "C/C(O)=C(\\C#N)C(=O)Nc1ccc(C(F)(F)F)cc1", "note": "[TERIFLUNOMIDE]", "values": [
      {"measurement": "IC50", "setting": "[1]", "result": 11.2, "unit": "µM"},
      {"measurement": "IC50", "setting": "Splenocyte", "result": 6.7, "unit": "µM"}
    ]},
    {"compound": "COc1cc([C@@H]2Oc3c(OC)cc(/C=C/CO[C@@H]4O[C@H](CO)[C@@H](O)[C@H](O)[C@H]4O)cc3[C@H]2CO)cc(OC)c1OC", "note": "[WOORENOSIDE I]", "values": [
      {"measurement": "Activity", "setting": "RAW264.7 [5]", "result": 8.5, "unit": "%"},
      {"measurement": "inhibition at 80 µM", "setting": "[6]", "result": -5.4, "unit": "%"},
      {"measurement": "inhibition at 80 µM", "setting": "RAW264.7 [7]", "result": 15.4, "unit": "%"},
      {"measurement": "inhibition at 80 µM", "setting": "RAW264.7 [8]", "result": 34.7, "unit": "%"},
      {"measurement": "inhibition at 80 µM", "setting": "SUP-T1", "result": 32.1, "unit": "%"},
      {"measurement": "inhibition at 80 µM", "setting": "[9]", "result": 24.8, "unit": "%"}
    ]}
  ]
}
